Results: ChEMBL document CHEMBL1159121, “Synthesis, in vitro structure-activity relationship, and in vivo studies of 2-arylthiazolidine-4-carboxylic acid amides as anticancer agents” (Bioorg Med Chem, 2010)

Experiments:
[1] = Antiproliferative activity against mouse B16-F1 cells after 48 hrs by SRB assay; assay type: functional, cell-based; details: B16-F1, 48 h
In short: (§1)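 Melanoma lines and control fibroblasts grown at 37 °C, 5% CO2, then exposed to a wide concentration range for 48 h in round-bottom 96-well plates. Fixed with 10% TCA, stained with SRB, protein read at 560 nm. IC50 (50% growth inhibition versus untreated) obtained by nonlinear regression.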

A-375 = test: Antiproliferative activity against human A375 cells after 48 hrs by SRB assay; assay type: functional, cell-based; details: A-375, 48 h; in short: as §1
[2] = Antiproliferative activity against human WM164 cells after 48 hrs by SRB assay; assay type: functional, cell-based; details: WM164, 48 h; in short: as §1
[3] = Cytotoxicity against human fibroblasts after 48 hrs by SRB assay; assay type: cell-based; details: Fibroblast; in short: as §1
[4] = Selectivity ratio of IC50 for human fibroblasts to IC50 for human melanoma cells; assay type: ADME; details: human fibroblasts and human melanoma cells, read-out: Ratio IC50
DU-145 = test: Antiproliferative activity against human DU145 cells after 96 hrs by SRB assay; assay type: functional, cell-based; details: DU-145, 96 h
In short: (§2)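 Prostate lines in RPMI1640/10% FBS; RH7777 in DMEM/10% FBS. Cells TCA-fixed, stained with 0.4% SRB, absorbance read at 540 nm. IC50 from nonlinear regression of % survival against concentration.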

PC-3 = test: Antiproliferative activity against human PC3 cells after 96 hrs by SRB assay; assay type: functional, cell-based; details: PC-3, 96 h
RH7777 [5] = test: Cytotoxicity against rat RH7777 cells after 96 hrs by SRB assay; assay type: cell-based; details: RH7777, 96 h; in short: as §2
RH7777 [6] = test: Selectivity ratio of IC50 for rat RH7777 cells to IC50 for human prostate cancer cells
In short: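 Ratio of RH7777 IC50 to the mean IC50 over four prostate lines (DU 145, PC-3, LNCaP, PPC-1). Prostate lines grown in RPMI1640/10% FBS and RH7777 in DMEM/10% FBS. Read by SRB (0.4%) at 540 nm; IC50 by nonlinear regression.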

LNCaP = test: Antiproliferative activity against human LNCAP cells after 96 hrs by SRB assay; assay type: functional, cell-based; in short: as §2
PPC-1 = test: Antiproliferative activity against human PPC1 cells after 96 hrs by SRB assay; assay type: functional, cell-based; details: PPC-1, 96 h; in short: as §2

| Compound | IC50 (A-375) [µM] | IC50 (DU-145) [µM] | IC50 (PC-3) [µM] | IC50 (LNCaP) [µM] | IC50 [1] [µM] | IC50 [2] [µM] | IC50 [3] [µM] | selectivity ratio [4] | IC50 (RH7777 [5]) [µM] | Ratio IC50 (RH7777 [6]) | IC50 (PPC-1) [µM] |
| --- | --- | --- | --- | --- | --- | --- | --- | --- | --- | --- | --- |
| CCCCCCCCCCCCCCCCCCN(C)C(=O)[C@@H]1CSC(c2ccc(NC(C)=O)cc2)N1 (mixture of isomers) | 20.6 | 3.9 | 3.7 | 1.8 | 18.9 | 10.7 | > 100 | – | 9.2 | 3.6 | 0.8 |
| CCCCCCCCCCCCNC(=O)[C@@H]1CSC(c2cc(OC)c(OC)c(OC)c2)N1 (mixture of isomers) | – | 2.8 | 2.9 | 1.4 | – | – | – | – | 6.5 | – | 1 |
| CCCCCCCCCCCCCCNC(=O)[C@H]1CSC(c2cc(OC)c(OC)c(OC)c2)N1 (mixture of isomers) | – | 2.1 | 2.9 | 1.9 | – | – | – | – | 5.8 | – | 0.7 |
| CCCCCCCCCCCCCCCCNC(=O)[C@@H]1CSC(c2ccccc2NC(C)=O)N1 (mixture of isomers) | 9.3 | 4.6 | 2.7 | 3.3 | 8 | 3.9 | 27.8 | 3.9 | 13.2 | 4.4 | 1.5 |
| CC(=O)Nc1ccc(C2N[C@H](C(=O)Nc3ccc4c(c3)Cc3ccccc3-4)CS2)cc1 (mixture of isomers) | – | – | – | – | – | – | – | 11.3 | – | – | – |
| CCCCCCCCNC(=O)[C@@H]1CSC(c2cc(OC)c(OC)c(OC)c2)N1 (mixture of isomers) | – | 17.3 | > 20 | 2.7 | – | – | – | – | > 20 | – | 14 |
| CC(=O)Nc1ccc(C2N[C@H](C(=O)Nc3nc4ccccc4s3)CS2)cc1 (mixture of isomers) | 45.9 | > 20 | > 20 | > 20 | 55.3 | > 100 | > 100 | – | > 20 | – | > 20 |
| CCCCCCCCCCCCCCCCNC(=O)[C@@H]1CSC(c2ccccc2)N1 (mixture of isomers) | – | – | – | – | – | 0.7 | 2.2 | – | – | – | – |
| CCCCCCCCCCCCCCCCNC(=O)[C@@H](N)CSCc1ccccc1 | 15.1 | – | – | – | – | 12.8 | 16.4 | – | – | – | – |
| CCCCCCCCC/C=C/CCCCCCCNC(=O)[C@@H]1CSC(c2ccccc2)N1 (mixture of isomers) | 5.3 | 1.5 | 2.1 | 1.4 | 10.1 | – | 12.4 | 2.1 | 8.9 | 6.5 | 0.6 |
| CCCCCCCCCCCCCCCCNC(=O)[C@@H](N)CSC | 12.9 | – | – | – | – | 14.4 | 61.2 | – | – | – | – |
| CNC(=O)c1cc(Oc2ccc(NC(=O)Nc3ccc(Cl)c(C(F)(F)F)c3)cc2)ccn1 [SORAFENIB] | – | – | – | – | 4.9 | 5 | – | 3 | – | – | – |
| CCCCCCCCCCCCCCCCOC(=O)[C@@H]1CSC(c2ccc(NC(C)=O)cc2)N1 (mixture of isomers) | 28 | > 20 | > 20 | > 20 | 41.9 | 18.5 | > 100 | – | > 20 | – | > 20 |
| CCCCCCCCCCCCCCCCNC(=O)[C@H](CSC)NCc1ccc(NC(C)=O)cc1 | 108 | – | – | – | – | 145 | > 100 | – | – | – | – |

Now from value to compound, other results behind:

| IC50 (A-375) [µM] | IC50 (DU-145) [µM] | IC50 (PC-3) [µM] | IC50 (LNCaP) [µM] | Compound | IC50 [1] [µM] | IC50 [2] [µM] | IC50 [3] [µM] | selectivity ratio [4] | IC50 (RH7777 [5]) [µM] | Ratio IC50 (RH7777 [6]) | IC50 (PPC-1) [µM] |
| --- | --- | --- | --- | --- | --- | --- | --- | --- | --- | --- | --- |
| 1.4 | 1.5 | 2 | 0.8 | CCCCCCCCC/C=C/CCCCCCCNC(=O)[C@@H]1CSC(c2ccc(OC)c(OC)c2)N1 (mixture of isomers) | 3.2 | 1.1 | 16.3 | 8.6 | 9.4 | 8.2 | 0.3 |
| 50.6 | > 20 | > 20 | 4.8 | CCCCCCCCCCCCCCCCNC(=O)[C@@H]1CSC(c2ccc(NS(C)(=O)=O)cc2)N1 (mixture of isomers) | 114 | 18.6 | > 100 | – | > 20 | – | 1.1 |
| 138 | > 20 | > 20 | 5.7 | CC(=O)Nc1ccc(C2N[C@H](C(=O)NC34CC5CC(CC(C5)C3)C4)CS2)cc1 (mixture of isomers) | 96.5 | 128 | > 100 | – | > 20 | – | > 20 |
| 3.1 | 0.9 | 0.8 | 1.7 | CC(=O)Nc1ccc(C2N[C@H](C(=O)Nc3ccc4cc5ccccc5cc4c3)CS2)cc1 (mixture of isomers) | 5.6 | 1.4 | 13.5 | 4 | 2.6 | 2.5 | 0.7 |
| 13 | 3.1 | 3.4 | 3.9 | CCCCCCCCCCCCCCCCNC[C@@H]1CSC(c2ccccc2)N1 (mixture of isomers) | 4.7 | 4.9 | 60 | 8 | 6.2 | 1.9 | 2.5 |
| 1.6 | 2 | 2.6 | 1.3 | CCCCCCCCC/C=C\CCCCCCCNC(=O)[C@@H]1CSC(c2ccc(OC)c(OC)c2)N1 (mixture of isomers) | 3.3 | 1.2 | 18.3 | 9 | 10 | 6.2 | 0.6 |
| 4.9 | 1.8 | 2.4 | 1.6 | CCCCCCCCC/C=C\CCCCCCCNC(=O)[C@@H]1CSC(c2ccccc2)N1 (mixture of isomers) | 6 | 2.4 | 11.6 | 2.6 | 8.3 | 4.9 | 1 |
| – | 2.6 | 2.4 | 1.5 | CCCCCCCCCCCCCCCCNC(=O)[C@@H]1CSC(c2ccc(N)cc2)N1 (mixture of isomers) | – | – | – | – | 9.4 | 5.3 | 0.6 |
| 1.5 | 2.3 | 1.6 | 1.4 | CCCCCCCCCCCCCCCCNC(=O)[C@@H]1CSC(c2cccc(NC(C)=O)c2)N1 (mixture of isomers) | 2.2 | 1.1 | 6.3 | 3.9 | 4.9 | 3.4 | 0.5 |
| 11.9 | – | – | – | CCCCCCCCCCCCCCCCNC(=O)CNCc1ccc(NC(C)=O)cc1 | – | 10.2 | 24 | – | – | – | – |
| 3.6 | 3.2 | 2.5 | 1.8 | CCCCCCCCCCCCCCCCNC(=O)[C@@H]1CSC(c2ccc(NC(N)=O)cc2)N1 (mixture of isomers) | – | 1.7 | 7.2 | 1.8 | 6.7 | 3.4 | 0.5 |
| > 100 | – | – | – | CN(C)/N=N/c1[nH]cnc1C(N)=O [DACARBAZINE] | > 100 | > 100 | > 100 | – | – | – | – |
| 66 | > 20 | > 20 | 9.7 | CC(=O)Nc1ccc(C2N[C@H](C(=O)NC3C4CC5CC(C4)CC3C5)CS2)cc1 (mixture of isomers) | 108 | 64.4 | > 100 | – | > 20 | – | > 20 |
| – | 2.2 | 2.6 | 2 | CCCCCCCCCCCCCCNC(=O)[C@@H]1CSC(c2cc(OC)c(OC)c(OC)c2)N1 (mixture of isomers) | – | – | – | – | 6.1 | – | 0.6 |
| – | 2.4 | 2.9 | 2 | CCCCCCCCCCCCNC(=O)[C@@H]1CSC(c2ccc(N)cc2)N1 (mixture of isomers) | – | – | – | – | 7.3 | 3.4 | 1.2 |
| – | 4.1 | 4.4 | 2.2 | CCCCCCCCCCNC(=O)[C@@H]1CSC(c2cc(OC)c(OC)c(OC)c2)N1 (mixture of isomers) | – | – | – | – | 6 | – | 2.1 |
| 1.5 | 2.2 | 2.7 | 1.1 | CCCCCCCCCCCCCCCCNC(=O)[C@@H]1CSC(c2ccc(OC)cc2)N1 (mixture of isomers) | 2.3 | 1 | – | 5.1 | 8.4 | 5.3 | 0.4 |
